These results are taken from ChEMBL document CHEMBL1125330, “N-substituted pyrazino[2,3-c][1,2,6]thiadiazine 2,2-dioxides. A new class of diuretics” (J Med Chem, 1992).

What all share (conditions): in vivo
Data set [1] concerns Rattus norvegicus. Nature of the data set: Mean sodium excretion in rats when compound administered at 80 mg/kg po and vehicle dosed at 268.71 umol/kg. It counts as ADME, organism-based. Set-up: dose 80 mg/kg, route oral. The method in brief: (§1)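 Male Sprague-Dawley rats (HC/CFY, 175-200 g) fasted and water-deprived 18 h before and during the test. Dosed by gavage at 2.5-160 mg/kg in 1% carboxymethyl cellulose/0.1% Tween 80, 0.5 mL/100 g bw. Immediately hydrated with water (2.5 mL/100 g bw, po). Urine collected 6 h in metabolic cages; Na+ and K+ by flame photometry; mean mequiv/6 h/kg bw; nonpaired Student t-test.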

Data set [2] deals with Rattus norvegicus. The experiment in a line: Volume of urine 3h after the compound was administered 10 mg/kg po in rat. It counts as ADME, organism-based. Set-up: dose 10 mg/kg, route oral. The gist of the method:
(§2)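 Onset/duration protocol: male Sprague-Dawley rats (HC/CFY, 175-200 g), food and water withdrawn for 18 h before and during the test. Single gavage dose in 1% carboxymethyl cellulose/0.1% Tween 80 (0.5 mL/100 g bw), then distilled water load (2.5 mL/100 g bw po). Two rats per metabolic cage, six pairs per group. Urine collected at 0-1, 1-2, 2-3, 3-4 and 4-6 h; Na+ by flame photometry. Vehicle controls; nonpaired Student t-test.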

Data set [3] has as its system Rattus norvegicus. Nature of the data set: Volume of urine 2 hr after the compound was administered 10 mg/kg po in rat. It counts as ADME, organism-based. Set-up: dose 10 mg/kg, route oral. The method in brief: as §2
Data set [4] concerns Rattus norvegicus. The experiment in a line: Mean sodium excretion in rats when compound administered at 5 mg/kg po and vehicle dosed at 16.79 umol/kg. It counts as ADME, organism-based. Further details: dose 5 mg/kg, route oral. The method in brief: as §1
The subject of data set [5] is Rattus norvegicus. Nature of the data set: Mean Chlorine excretion in rats when compound administered at 20 mg/kg po and vehicle dosed at 67.18 umol/kg. Further details: dose 20 mg/kg, route oral. In kind it is ADME, organism-based. The gist of the method:
(§3)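 Male Sprague-Dawley rats (HC/CFY, 175-200 g), no food or water for 18 h before and during the test. Single gavage dose (2.5-160 mg/kg; vehicle 1% carboxymethyl cellulose/0.1% Tween 80, 0.5 mL/100 g bw), then distilled water 2.5 mL/100 g bw po. Individual metabolic cages, 6 h urine. K+ by flame photometry, Cl- colorimetric, as mequiv/6 h/kg bw; unpaired Student t-test vs control.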

The test system of data set [6] is Rattus norvegicus. The experiment in a line: Mean Chlorine excretion in rats when compound administered at 2.5 mg/kg po and vehicle dosed at 8.4 umol/kg. It counts as ADME, organism-based. Further details: dose 2.5 mg/kg, route oral. The method in brief: as §3
Data set [7] concerns Rattus norvegicus. The experiment in a line: Mean sodium excretion in rats when compound administered at 40 mg/kg po and vehicle dosed at 134.35 umol/kg. In kind it is ADME, organism-based. Set-up: dose 40 mg/kg, route oral. The method in brief: as §1
For data set [8], the system named is Rattus norvegicus. Nature of the data set: Mean urinary output in rats when compound administered at 10 mg/kg po and vehicle dosed at 33.59 umol/kg. Further details: dose 10 mg/kg, route oral. In kind it is ADME, organism-based, Urine. The gist of the method: (§4)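 Water-loaded male Sprague-Dawley rats (HC/CFY, 175-200 g) fasted and without water for 18 h. Oral gavage of 2.5-160 mg/kg in 1% CMC with 0.1% Tween 80, then distilled water 2.5 mL/100 g po. Urine collected 6 h in metabolic cages, mean output in mL/6 h/kg bw. Unpaired Student t-test against vehicle; dose-response by linear regression.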

Data set [9] concerns Rattus norvegicus. The experiment in a line: Mean Chlorine excretion in rats when compound administered at 40 mg/kg po and vehicle dosed at 134.35 umol/kg. In kind it is ADME, organism-based. Further details: dose 40 mg/kg, route oral. The method in brief: as §3
Data set [10] has as its system Rattus norvegicus. The experiment in a line: Urinary sodium 2 hr after the compound was administered 10 mg/kg po in rat. It counts as ADME, organism-based, Urine. Set-up: dose 10 mg/kg, route oral. The method in brief: (§5)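 Onset and duration study in fasted, water-loaded male Sprague-Dawley rats housed two per metabolic cage, six pairs per group. Single oral dose given, then water 2.5 mL/100 g po. Urine volume and sodium (flame photometry) measured over 0-1, 1-2, 2-3, 3-4 and 4-6 h intervals. Mean values compared with vehicle by Student t-test.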

Data set [11] relates to Rattus norvegicus. The experiment in a line: Urinary sodium 3h after the compound was administered 10 mg/kg po in rat. It counts as ADME, organism-based, Urine. Further details: dose 10 mg/kg, route oral. The method in brief:
as §5

Data set [12] deals with Rattus norvegicus. Nature of the data set: Urinary sodium 6 hr after the compound was administered 10 mg/kg po in rat. In kind it is ADME, organism-based, Urine. Set-up: dose 10 mg/kg, route oral. The method in brief: as §5
In data set [13] the test system is Rattus norvegicus. Nature of the data set: Mean potassium excretion in rats when compound administered at 20 mg/kg po and vehicle dosed at 67.18 umol/kg. In kind it is ADME, organism-based. Set-up: dose 20 mg/kg, route oral. The gist of the method:
as §3

The subject of data set [14] is Rattus norvegicus. Nature of the data set: Volume of urine 1 hr after the compound was administered 10 mg/kg po in rat. In kind it is ADME, organism-based. Set-up: dose 10 mg/kg, route oral. The gist of the method:
as §2

In data set [15] the test system is Rattus norvegicus. Nature of the data set: Mean sodium excretion in rats when compound administered at 20 mg/kg po and vehicle dosed at 67.18 umol/kg. In kind it is ADME, organism-based. Further details: dose 20 mg/kg, route oral. The method in brief:
as §1

Data set [16] has as its system Rattus norvegicus. Nature of the data set: Mean urinary output in rats when compound administered at 0 mg/kg po and vehicle dosed at 0 umol/kg. It counts as ADME, organism-based, Urine. Set-up: dose 0 mg/kg, route oral. The gist of the method:
as §4

In data set [17] the test system is Rattus norvegicus. Nature of the data set: Mean Chlorine excretion in rats when compound administered at 80 mg/kg po and vehicle dosed at 268.71 umol/kg. In kind it is ADME, organism-based. Further details: dose 80 mg/kg, route oral. The method in brief:
as §3

Data set [18] relates to Rattus norvegicus. Nature of the data set: Volume of urine 6 hr after the compound was administered 10 mg/kg po in rat. It counts as ADME, organism-based. Set-up: dose 10 mg/kg, route oral. The gist of the method: as §2
Data set [19] deals with Rattus norvegicus. The experiment in a line: Mean sodium excretion in rats when compound administered at 0 mg/kg po and vehicle dosed at 0 umol/kg. It counts as ADME, organism-based. Set-up: dose 0 mg/kg, route oral. The gist of the method: as §1
In data set [20] the test system is Rattus norvegicus. The experiment in a line: Urinary sodium 1 hr after the compound was administered 10 mg/kg po in rat. In kind it is ADME, organism-based, Urine. Set-up: dose 10 mg/kg, route oral. The gist of the method:
as §5

Data set [21] deals with Rattus norvegicus. Nature of the data set: Mean potassium excretion in rats when compound administered at 10 mg/kg po and vehicle dosed at 33.59 umol/kg. It counts as ADME, organism-based. Further details: dose 10 mg/kg, route oral. The method in brief: as §3

In the case of `NS(=O)(=O)c1cc2c(cc1Cl)NCNS2(=O)=O` [HYDROCHLOROTHIAZIDE], the Na in the data set with Rattus norvegicus [1] is 3.19 m equiv 6hr-1 kg-1 (body weight)-1; in the data set with Rattus norvegicus [4], 3.03 m equiv 6hr-1 kg-1 (body weight)-1; in the data set with Rattus norvegicus [7] it was 2.78 m equiv 6hr-1 kg-1 (body weight)-1; in the data set on Rattus norvegicus [15], 3.05 m equiv 6hr-1 kg-1 (body weight)-1; in the data set on Rattus norvegicus [19], 0.32 m equiv 6hr-1 kg-1 (body weight)-1. Moreover, the Urine volume was found to be 3.37 mL in the data set on Rattus norvegicus [2], 4.97 mL in the data set with Rattus norvegicus [3], 1.38 mL with Rattus norvegicus [14] and 3.42 mL in the data set on Rattus norvegicus [18]. In addition, the Cl- in the data set with Rattus norvegicus [5] is recorded as 4.67 m equiv 6hr-1 kg-1 (body weight)-1; in the data set on Rattus norvegicus [6] it was 4.42 m equiv 6hr-1 kg-1 (body weight)-1; with Rattus norvegicus [9], 3.94 m equiv 6hr-1 kg-1 (body weight)-1; in the data set on Rattus norvegicus [17], 4.88 m equiv 6hr-1 kg-1 (body weight)-1. For the same compound, the V with Rattus norvegicus [8] is 39.01 ml 6hr-1 (kg of body weight)-1; in the data set on Rattus norvegicus [16], 24.3 ml 6hr-1 (kg of body weight)-1. Moreover, the “Urinary Na+” value is 0.39 m equiv with Rattus norvegicus [10], 0.17 m equiv with Rattus norvegicus [11], 0.24 m equiv with Rattus norvegicus [12] and 0.19 m equiv with Rattus norvegicus [20]. Further, the K in the data set with Rattus norvegicus [13] is reported as 1.43 m equiv 6hr-1 kg-1 (body weight)-1; in the data set on Rattus norvegicus [21], 1.14 m equiv 6hr-1 kg-1 (body weight)-1.
